# Data reported in the RNAGym collection of RNA variant scans (doi:10.1002/anie.201605470).
# B1: Osa-1-4 twister ribozyme (parent)
# chain: CCGCCUAACACUGCCAAUGCCGGUCCCAAGCCCGGAUAAAAGUGGAGGGGGCGG
# Variants of: B1
# Test: self-cleavage, relative activity (ratio to wild type); higher = more cleavage; co-transcriptional
# Outline: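 The 48 positions downstream of the cleavage site in a DNA template for a 54-nucleotide Oryza sativa twister ribozyme carried 97 % wild-type base and 1 % of each other base. After in vitro transcription (2 h, 37 °C) with co-transcriptional self-cleavage, the RNA was reverse-transcribed with a template-switching oligonucleotide, PCR-amplified and deep-sequenced. Relative activity is the fraction cleaved, judged by reads with or without upstream sequence and normalised to wild type.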
row,Variant,self-cleavage
1,A29G G48C,0.04
2,G30U U12A,0.03
3,A29U C15U,0.07
4,A29U C15A,0.04
5,A29U C15G,0.09
6,G30U G48A,0.02
7,G30U G48U,0.02
8,G30U G48C,0.02
9,G30C G35U,0.04
10,G30C G35A,0.05
11,G30C G35C,0.04
12,A29G G44C,0.16
13,A29G G44U,0.08
14,A29G G44A,0.07
15,A29G U24A,0.07
16,A29G U24C,0.08
17,A29G U24G,0.02
18,G30U G47U,0.03
19,G30U G47C,0.01
20,G30U G47A,0.03
21,G30C G51U,0.03
22,G30C G51A,0.05
23,G30C G51C,0.03
24,G30C G54U,0.05

row,Variant,self-cleavage
1,G30C G54C,0.04
2,G30C G54A,0.05
3,G30A G51A,0.04
4,G30A G51C,0.02
5,G30A G51U,0.04
6,G30C G42A,0.04
7,G30C G42U,0.02
8,G30C G42C,0.04
9,G30C G48A,0.02
10,G30C G48U,0.02
11,G30C G48C,0.02
12,A29U G23C,0.03
13,A29U G23U,0.03
14,A29U G23A,0.08
15,G30U G34C,0.05
16,G30U G34A,0.04
17,G30U G34U,0.04
18,A29U C9A,0.03
19,A29U C9U,0.05
20,A29U C9G,0.07
21,G30A G49A,0.02
22,G30A G49U,0.03
23,G30A G49C,0.02
24,A29U G34U,0.05

row,Variant,self-cleavage
1,A29U G34C,0.05
2,A29U G34A,0.07
3,G30C U18A,0.05
4,G30C U18G,0.06
5,G30C U18C,0.05
6,A29U G35U,0.09
7,A29U G35C,0.04
8,A29U G35A,0.11
9,A29G U43C,0.08
10,A29G U43A,0.07
11,A29G U43G,0.06
12,G30A G42C,0.03
13,G30A G42U,0.02
14,G30A G42A,0.04
15,A29G G51C,0.05
16,A29G G51A,0.1
17,A29G G51U,0.06
18,G30A G54A,0.05
19,G30A G54U,0.06
20,G30A G54C,0.04
21,G30C G50A,0.04
22,G30C G50C,0.05
23,G30C G50U,0.05
24,A29G U37C,0.28

row,Variant,self-cleavage
1,A29G U37A,0.32
2,A29G U37G,0.44
3,A29U U43G,0.08
4,A29U U43C,0.06
5,A29U U43A,0.06
6,A29G G22A,0.11
7,A29G G22C,0.12
8,A29G G22U,0.06
9,G30A,0.04
10,G30C,0.04
11,G30U,0.04
12,A29U C33A,0.04
13,A29U C33G,0.04
14,A29U C33U,0.08
15,A29G G23C,0.04
16,A29G G23A,0.07
17,A29G G23U,0.05
18,A29U A7U,0.05
19,A29U A7G,0.06
20,A29U A7C,0.02
21,G30A G34U,0.04
22,G30A G34C,0.05
23,G30A G34A,0.11
24,G30C G45C,0.02

row,Variant,self-cleavage
1,G30C G45U,0.02
2,G30C G45A,0.03
3,A29U A41U,0.2
4,A29U A41C,0.13
5,A29U A41G,0.06
6,A29U G13A,0.04
7,A29U G13C,0.01
8,A29U G13U,0.02
9,A29U G49A,0.03
10,A29U G49C,0.04
11,A29U G49U,0.02
12,G30C G34A,0.07
13,G30C G34U,0.04
14,G30C G34C,0.04
15,G30A U37G,0.05
16,G30A U37C,0.03
17,G30A U37A,0.03
18,A29U A46C,0.02
19,A29U A46G,0.04
20,A29U A46U,0.04
21,A29U C25A,0.03
22,A29U C25U,0.1
23,A29U C25G,0.05
24,A29U C31G,0.03

row,Variant,self-cleavage
1,A29U C31U,0.06
2,A29U C31A,0.02
3,A29U C27U,0.08
4,A29U C27G,0.05
5,A29U C27A,0.03
6,A29G G50A,0.27
7,A29G G50C,0.08
8,A29G G50U,0.17
9,A29U C52U,0.19
10,A29U C52A,0.08
11,A29U C52G,0.12
12,G30A U24C,0.03
13,G30A U24A,0.03
14,G30A U24G,0.01
15,A29U U24G,0.01
16,A29U U24C,0.06
17,A29U U24A,0.32
18,G30C G49C,0.02
19,G30C G49A,0.02
20,G30C G49U,0.02
21,G30A G44U,0.04
22,G30A G44C,0.04
23,G30A G44A,0.04
24,G30C G47A,0.03

row,Variant,self-cleavage
1,G30C G47C,0.02
2,G30C G47U,0.03
3,A29G G53C,0.06
4,A29G G53A,0.07
5,A29G G53U,0.07
6,G30A G47C,0.02
7,G30A G47U,0.02
8,G30A G47A,0.03
9,A29U G42U,0.03
10,A29U G42A,0.06
11,A29U G42C,0.04
12,A29U G30C,0.02
13,A29U G30U,0.03
14,A29U G30A,0.03
15,G30A U18G,0.06
16,G30A U18C,0.04
17,G30A U18A,0.07
18,G30U G42A,0.04
19,G30U G42U,0.02
20,G30U G42C,0.03
21,G30U G45A,0.03
22,G30U G45U,0.02
23,G30U G45C,0.02
